Test results published in ChEMBL document CHEMBL1155010, “Synthesis and biological evaluation of substituted [18F]imidazo[1,2-a]pyridines and [18F]pyrazolo[1,5-a]pyrimidines for the study of the peripheral benzodiazepine receptor using positron emission tomography” (J Med Chem, 2008).

What was measured:
[1] = test system: Kidney; assay: Biodistribution in Sprague-Dawley rat kidney assessed per gram of tissue at 1 MBq, iv after 0.25 hrs; type: ADME, organism-based; settings: in vivo
How it was run: (§1)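 Male SD rats aged 8-10 weeks got 1 MBq [18F]tracer by tail vein in 0.1 mL. Groups of n = 4 were killed (CO2, then cervical fracture) at 0.25, 0.5, 1 and 4 h. Organs were weighed and gamma counted against a diluted standard of the injectate. Results are %ID per gram wet tissue, mean with standard deviation.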

[2] = test system: Kidney; assay: Biodistribution in Sprague-Dawley rat kidney assessed per gram of tissue at 1 MBq, iv after 0.5 hrs; type: ADME, organism-based; settings: in vivo; how it was run: as §1
[3] = test system: Kidney; assay: Biodistribution in Sprague-Dawley rat kidney assessed per gram of tissue at 1 MBq, iv after 1 hr; type: ADME, organism-based; settings: in vivo; how it was run: as §1
[4] = test system: Kidney; assay: Biodistribution in Sprague-Dawley rat kidney assessed per gram of tissue at 1 MBq, iv after 4 hrs; type: ADME, organism-based; settings: in vivo; how it was run: as §1
[5] = test system: Heart; assay: Biodistribution in Sprague-Dawley rat heart assessed per gram of tissue at 1 MBq, iv after 0.25 hrs; type: ADME, organism-based; settings: in vivo; how it was run: as §1
[6] = test system: Heart; assay: Biodistribution in Sprague-Dawley rat heart assessed per gram of tissue at 1 MBq, iv after 0.5 hrs; type: ADME, organism-based; settings: in vivo; how it was run: as §1
[7] = test system: Heart; assay: Biodistribution in Sprague-Dawley rat heart assessed per gram of tissue at 1 MBq, iv after 1 hr; type: ADME, organism-based; settings: in vivo; how it was run: as §1
[8] = test system: Heart; assay: Biodistribution in Sprague-Dawley rat heart assessed per gram of tissue at 1 MBq, iv after 4 hrs; type: ADME, organism-based; settings: in vivo; how it was run: as §1
[9] = test system: Lung; assay: Biodistribution in Sprague-Dawley rat lungs assessed per gram of tissue at 1 MBq, iv after 0.25 hrs; type: ADME, organism-based; settings: in vivo; how it was run: as §1
[10] = test system: Lung; assay: Biodistribution in Sprague-Dawley rat lungs assessed per gram of tissue at 1 MBq, iv after 0.5 hrs; type: ADME, organism-based; settings: in vivo; how it was run: as §1
[11] = test system: Lung; assay: Biodistribution in Sprague-Dawley rat lungs assessed per gram of tissue at 1 MBq, iv after 1 hr; type: ADME, organism-based; settings: in vivo; how it was run: as §1
[12] = test system: Lung; assay: Biodistribution in Sprague-Dawley rat lungs assessed per gram of tissue at 1 MBq, iv after 4 hrs; type: ADME, organism-based; settings: in vivo; how it was run: as §1
[13] = test system: Spleen; assay: Biodistribution in Sprague-Dawley rat spleen assessed per gram of tissue at 1 MBq, iv after 0.25 hrs; type: ADME, organism-based; settings: in vivo; how it was run: as §1
[14] = test system: Spleen; assay: Biodistribution in Sprague-Dawley rat spleen assessed per gram of tissue at 1 MBq, iv after 0.5 hrs; type: ADME, organism-based; settings: in vivo; how it was run: as §1
[15] = test system: Spleen; assay: Biodistribution in Sprague-Dawley rat spleen assessed per gram of tissue at 1 MBq, iv after 1 hr; type: ADME, organism-based; settings: in vivo; how it was run: as §1
[16] = test system: Spleen; assay: Biodistribution in Sprague-Dawley rat spleen assessed per gram of tissue at 1 MBq, iv after 4 hrs; type: ADME, organism-based; settings: in vivo; how it was run: as §1
[17] = test system: Liver; assay: Biodistribution in Sprague-Dawley rat liver assessed per gram of tissue at 1 MBq, iv after 0.25 hrs; type: ADME, organism-based; settings: in vivo; how it was run: as §1
[18] = test system: Liver; assay: Biodistribution in Sprague-Dawley rat liver assessed per gram of tissue at 1 MBq, iv after 0.5 hrs; type: ADME, organism-based; settings: in vivo; how it was run: as §1
[19] = test system: Liver; assay: Biodistribution in Sprague-Dawley rat liver assessed per gram of tissue at 1 MBq, iv after 1 hr; type: ADME, organism-based; settings: in vivo; how it was run: as §1
[20] = test system: Liver; assay: Biodistribution in Sprague-Dawley rat liver assessed per gram of tissue at 1 MBq, iv after 4 hrs; type: ADME, organism-based; settings: in vivo; how it was run: as §1
[21] = test system: Adrenal; assay: Biodistribution in Sprague-Dawley rat adrenals assessed per gram of tissue at 1 MBq, iv after 0.25 hrs; type: ADME, organism-based, Adrenal tissue; settings: in vivo; how it was run: as §1
[22] = test system: Adrenal; assay: Biodistribution in Sprague-Dawley rat adrenals assessed per gram of tissue at 1 MBq, iv after 0.5 hrs; type: ADME, organism-based, Adrenal tissue; settings: in vivo; how it was run: as §1
[23] = test system: Adrenal; assay: Biodistribution in Sprague-Dawley rat adrenals assessed per gram of tissue at 1 MBq, iv after 1 hr; type: ADME, organism-based, Adrenal tissue; settings: in vivo; how it was run: as §1
[24] = test system: Adrenal; assay: Biodistribution in Sprague-Dawley rat adrenals assessed per gram of tissue at 1 MBq, iv after 4 hrs; type: ADME, organism-based, Adrenal tissue; settings: in vivo; how it was run: as §1
[25] = Biodistribution in Sprague-Dawley rat testis assessed per gram of tissue at 1 MBq, iv after 0.25 hrs; type: ADME, organism-based; settings: in vivo; how it was run: as §1
[26] = Biodistribution in Sprague-Dawley rat testis assessed per gram of tissue at 1 MBq, iv after 0.5 hrs; type: ADME, organism-based; settings: in vivo; how it was run: as §1
[27] = Biodistribution in Sprague-Dawley rat testis assessed per gram of tissue at 1 MBq, iv after 1 hr; type: ADME, organism-based; settings: in vivo; how it was run: as §1
[28] = Biodistribution in Sprague-Dawley rat testis assessed per gram of tissue at 1 MBq, iv after 4 hrs; type: ADME, organism-based; settings: in vivo; how it was run: as §1
[29] = test system: Blood; assay: Biodistribution in Sprague-Dawley rat blood at 1 MBq, iv after 1 hr; type: ADME, organism-based; settings: in vivo
How it was run: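 Male SD rats, 8-10 weeks old, given 1 MBq [18F]radiotracer by tail-vein injection in 0.1 mL. Groups of 4 killed (CO2, then cervical fracture) at 0.25, 0.5, 1 and 4 h post-injection. Tissues weighed and gamma-counted against a diluted standard of the injected solution. Activity expressed as %ID per gram wet tissue.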

[30] = Ratio of drug level in olfactory bulb to blood in Sprague-Dawley rat at 1 MBq, iv; type: ADME
How it was run: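 Same rat biodistribution as above: 1 MBq iv by tail vein, n = 4 per time point, 0.25-4 h, gamma counting as %ID/g. Ratio is the olfactory bulb radioactivity concentration divided by the blood concentration at each time.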

[31] = test system: Femur; assay: Biodistribution in Sprague-Dawley rat femur at 1 MBq, iv after 0.25 hrs; type: ADME, organism-based; settings: in vivo; how it was run: as §1
[32] = test system: Femur; assay: Biodistribution in Sprague-Dawley rat femur at 1 MBq, iv after 4 hrs; type: ADME, organism-based; settings: in vivo; how it was run: as §1
[33] = Metabolic stability in Sprague-Dawley rat plasma assessed as drug remaining at 30 MBq after 4 hrs by Radio-HPLC analysis; type: ADME, cell-free; settings: read-out: Stability
How it was run: (§2)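 Rats received 30 MBq tracer and were sampled at 0.25, 0.5, 1 and 4 h. Plasma was diluted with water containing unlabeled carrier and KF and injected directly. Frontal cortex or olfactory bulb was sonicated in acetonitrile/water 1:1 with carrier and KF, centrifuged, and the supernatant diluted. Radio-HPLC used a precolumn switched to C18 with a CH3CN/0.05 M sodium acetate pH 5.5 gradient. Result is % parent remaining.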

[34] = Metabolic stability in Sprague-Dawley rat frontal cortex assessed as drug remaining at 30 MBq after 0.25 hrs by Radio-HPLC analysis; type: ADME, tissue-based; settings: read-out: Stability; how it was run: as §2
[35] = Metabolic stability in Sprague-Dawley rat frontal cortex assessed as drug remaining at 30 MBq after 4 hrs by Radio-HPLC analysis; type: ADME, tissue-based; settings: read-out: Stability; how it was run: as §2
[36] = Metabolic stability in Sprague-Dawley rat olfactory bulb assessed as drug remaining at 30 MBq after 0.25 hrs by Radio-HPLC analysis; type: ADME, tissue-based; settings: read-out: Stability; how it was run: as §2
[37] = Metabolic stability in Sprague-Dawley rat olfactory bulb assessed as drug remaining at 30 MBq after 4 hrs by Radio-HPLC analysis; type: ADME, tissue-based; settings: read-out: Stability; how it was run: as §2

Work on `CCN(CC)C(=O)Cc1c(-c2ccc(OCC[18F])cc2)nn2c(C)cc(C)nc12` [DPA-714 F-18] yielded a Drug uptake [1] of 3.8 %ID, a Drug uptake [2] of 3.6 %ID and a Drug uptake [3] of 3.5 %ID. For the same compound, the Drug uptake [4] was 2.4 %ID, the Drug uptake [5] was 5.8 %ID and the Drug uptake [6] was 5.6 %ID. The Drug uptake [7] was 6.4 %ID, the Drug uptake [8] was 4.3 %ID and the Drug uptake [9] was 14.6 %ID. It also gave a Drug uptake [10] of 8.8 %ID, a Drug uptake [11] of 5.7 %ID and a Drug uptake [12] of 2.8 %ID. It also gave a Drug uptake [13] of 4.6 %ID, a Drug uptake [14] of 4.7 %ID and a Drug uptake [15] of 4.5 %ID. For the same compound, the Drug uptake [16] was 3.9 %ID, the Drug uptake [17] was 0.63 %ID and the Drug uptake [18] was 0.54 %ID. It also gave a Drug uptake [19] of 0.4 %ID, a Drug uptake [20] of 0.29 %ID and a Drug uptake [21] of 5.6 %ID. It also gave a Drug uptake [22] of 6.6 %ID, a Drug uptake [23] of 7.8 %ID and a Drug uptake [24] of 9.7 %ID. The Drug uptake [25] was 0.18 %ID, the Drug uptake [26] was 0.21 %ID and the Drug uptake [27] was 0.27 %ID. For the same compound, the Drug uptake [28] was 0.35 %ID, the Drug uptake [29] was 0.1 % ID/g and the Kp [30] was 2. It also gave a Drug uptake [31] of 0.4 % ID/g, a Drug uptake [32] of 0.7 % ID/g and a remaining at 4 h [33] of under 1%. It also gave a remaining at 0.25 h [34] of 55%, a remaining at 4 h [35] of 10% and a remaining at 0.25 h [36] of 80%. For the same compound, the remaining at 4 h [37] was 40%.
